The values that follow come from ChEMBL document CHEMBL3526154, “Metabolism, pharmacokinetics, tissue distribution, and stability studies of the prodrug analog of an anti-hepatitis B virus dinucleoside phosphorothioate” (Drug Metab Dispos, 2012).

In data set [1] the test system is Liver microsome. The experiment in a line: Drug metabolism in human liver microsomes assessed as Rp,Sp-dinucleotide-1 (O-((2R,3S,5R)-5-(6-amino-9H-purin-9-yl)-3-hydroxytetrahydrofuran-2-yl)methyl O-(2R,3R,4R,5R)-5-(2,4-dioxo-3,4-dihydropyrimidin-1(2H)-yl)-2-(hydroxymethyl)-4-methoxytetrahydrofuran-3-yl S-hydrogen phosphorothioate) metabolite formation at 10 uM incubated up to 8 hrs by LC/MS analysis. It counts as ADME. In a few lines:
(§1)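 Microsomes (1 mg/ml) pretreated 15 min on ice with alamethicin (10 µg/ml). Incubated with prodrug (10 µM final), NADPH 1.3 mM and UDP-GlcUA 5 mM in PBS at 37°C with shaking. Sampled at 1, 4, 6 and 8 h and quenched with acetonitrile. Supernatant lyophilised, reconstituted in water, analysed by C18 HPLC and by LC/MS.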

The nature of data set [2]: Half life of the compound in simulated gastric fluid by HPLC analysis. The data set is classed as ADME. In a few lines: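 Stock of 2 mg/100 µl in DMSO; 10 µl added to 200 µl simulated gastric fluid (NaCl, porcine pepsin, HCl, pH 1.2) or simulated intestinal fluid (KH2PO4, NaOH, pancreatin, pH 6.8), 37°C. Aliquots at 15 min, 30 min, 1 h, 3 h were quenched with acetonitrile (SGF neutralised to pH 7.0), centrifuged, lyophilised, reconstituted in water, analysed by C18 HPLC.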

Data set [3] deals with Liver microsome. The data set can be described thus: Drug metabolism in human liver microsomes assessed as Rp,Sp-dinucleotide-1 (O-((2R,3S,5R)-5-(6-amino-9H-purin-9-yl)-3-hydroxytetrahydrofuran-2-yl)methyl O-(2R,3R,4R,5R)-5-(2,4-dioxo-3,4-dihydropyrimidin-1(2H)-yl)-2-(hydroxymethyl)-4-methoxytetrahydrofuran-3-yl S-hydrogen phosphorothioate) metabolite formation at 10 uM incubated up to 8 hrs by HPLC analysis. It counts as ADME. In a few lines:
as §1

Data set [4] in a line: Drug metabolism in human liver S9 fraction assessed as Rp,Sp-dinucleotide-1 (O-((2R,3S,5R)-5-(6-amino-9H-purin-9-yl)-3-hydroxytetrahydrofuran-2-yl)methyl O-(2R,3R,4R,5R)-5-(2,4-dioxo-3,4-dihydropyrimidin-1(2H)-yl)-2-(hydroxymethyl)-4-methoxytetrahydrofuran-3-yl S-hydrogen phosphorothioate) metabolite formation at 10 uM by LC/MS analysis. As to conditions: s9, 10 µM. It counts as ADME, subcellular. The gist of the method: (§2)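 Pooled human liver S9 (1 mg/ml) pretreated 15 min on ice with alamethicin (10 µg/ml). Incubated with prodrug (10 µM), NADPH 1.3 mM, UDP-GlcUA 5 mM, S-adenosylmethionine 0.1 mM, PAPS 0.1 mM and acetyl-CoA 1 mM in PBS at 37°C with shaking. Sampled at 1, 4 and 6 h, acetonitrile-quenched, then analysed by HPLC and LC/MS.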

Data set [5] can be described thus: Time for almost complete conversion of the compound to 1 in simulated intestinal fluid by HPLC analysis.
Data set [6] in a line: Drug metabolism in human liver S9 fraction assessed as Rp,Sp-dinucleotide-1 (O-((2R,3S,5R)-5-(6-amino-9H-purin-9-yl)-3-hydroxytetrahydrofuran-2-yl)methyl O-(2R,3R,4R,5R)-5-(2,4-dioxo-3,4-dihydropyrimidin-1(2H)-yl)-2-(hydroxymethyl)-4-methoxytetrahydrofuran-3-yl S-hydrogen phosphorothioate) metabolite formation at 10 uM by HPLC analysis. The data set is classed as ADME, subcellular. As to conditions: s9, 10 µM. The gist of the method:
as §2

Data set [7] concerns Liver. The data set can be described thus: Drug level in human liver S9 fraction treated with Rp,Sp-dinucleotide-2 at 10 uM by HPLC analysis. It counts as ADME, subcellular. To be noted: s9, 10 µM. The gist of the method:
(§3)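 Pooled human liver S9 (1 mg/ml), alamethicin-treated (10 μg/ml, 15 min on ice), with NADPH 1.3 mM, UDP-GlcUA 5 mM in 1× PBS; substrate 10 μM final. Incubated 37°C shaking; sampled 1, 4, 6 h, acetonitrile quench, centrifuged, supernatant lyophilised, reconstituted in water; HPLC (C18, 25°C, 5–50% acetonitrile in 0.1 M NH4OAc over 45 min) and LC/MS.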

Data set [8] has as its system Liver. The data set can be described thus: Drug level in human liver S9 fraction treated with Rp,Sp-dinucleotide-2 at 10 uM by LC/MS analysis. The data set is classed as ADME, subcellular. To be noted: s9, 10 µM. The gist of the method: as §3
Data set [9] deals with Liver microsome. The data set can be described thus: Drug level in human liver microsomes treated with Rp,Sp-dinulceotide-2 at 10 uM incubated up to 8 hrs by HPLC analysis. It counts as ADME. The gist of the method:
(§4)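 Liver microsomes 1 mg/ml pretreated with alamethicin 10 μg/ml on ice 15 min; NADPH 1.3 mM and UDP-GlcUA 5 mM added in 1× PBS, substrate 10 μM final. Shaking bath at 37°C; aliquots at 1, 4, 6, 8 h quenched with acetonitrile, centrifuged, supernatant lyophilised and redissolved in water; analysed by C18 HPLC (5–50% acetonitrile/0.1 M NH4OAc gradient) and LC/MS.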

The subject of data set [10] is Liver microsome. The experiment in a line: Drug level in human liver microsomes treated with Rp,Sp-dinulceotide-2 at 10 uM incubated up to 8 hrs by LC/MS analysis. The data set is classed as ADME. In a few lines:
as §4

The nature of data set [11]: Stability of the compound in simulated intestinal fluid by HPLC analysis. It counts as ADME. To be noted: simulated gi fluid. In a few lines:
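Simulated intestinal fluid: KH2PO4 6.8 g/l with NaOH, pancreatin 10 g/l, pH 6.8. DMSO stock (2 mg/100 μl), 10 μl added to 200 μl SIF, 37°C; aliquots at 15 min, 30 min, 1 h, 3 h quenched with acetonitrile, centrifuged, supernatant lyophilised, reconstituted in water, analysed by C18 HPLC.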

On to `CO[C@@H]1[C@H](OP(=O)(OC[C@H]2O[C@@H](n3cnc4c(N)ncnc43)C[C@@H]2O)SCOC(=O)OC(C)C)[C@@H](CO)O[C@H]1n1ccc(=O)[nH]c1=O` (some centres not stated) [INARIGIVIR SOPROXIL], for which the Drug metabolism result (in the data set on Liver microsome [1]; in the data set with Liver microsome [3]; in data set [4]; in data set [6]) was “metabolite_detected” in each case. Further, the half-life in [2] was > 3 h. For the same compound, the time for complete conversion in [5] was 180 min.

Take `CO[C@@H]1[C@H](OP(=O)(S)OC[C@H]2O[C@@H](n3cnc4c(N)ncnc43)C[C@@H]2O)[C@@H](CO)O[C@H]1n1ccc(=O)[nH]c1=O` (some centres not stated) [INARIGIVIR]: in [2], the half-life is < 0.25 h. The Drug metabolism result in the data set with Liver [7], with Liver [8], in the data set with Liver microsome [9] and in the data set on Liver microsome [10] was “metabolite_detected” each time. Further, in [11], the Stability result is given as “Stable”.
